Reference: ChEMBL document CHEMBL2429753, “Synthesis and chemical and biological comparison of nitroxyl- and nitric oxide-releasing diazeniumdiolate-based aspirin derivatives” (J Med Chem, 2013)
The source made the active and inactive calls. The rule behind the calls is not given here.

What was measured:
[1] = Prodrug conversion of the compound assessed as conversion of MbO2 to metMb at 250 uM by spectrophotometry; assay type: ADME
How it was run: (§1)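 MbO2 (50 μM) exposed to compound at 37°C in pH 7.4 buffer (50 μM DTPA), with or without 2% guinea pig serum and with or without 1 mM GSH. Formation of metMb followed spectrally at 30-900 s intervals for 800 s to 6 h. MbO2 autoxidation monitored separately every 600 s over 12 h. n = 3.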

[2] = Drug metabolism in guinea pig serum assessed as NONO-salicylate formation at 100 uM after 5 mins by HPLC analysis; assay type: ADME, cell-free, Cavia porcellus
How it was run: (§2)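 Compound added at 100 μM final to 0.1 M phosphate buffer, pH 7.4, with 50 μM DTPA and 2% guinea pig serum, preheated to 37°C. Reaction followed over time by reversed-phase C18 HPLC with a water/acetonitrile gradient containing 0.1% formic acid. Products identified by co-elution with authentic standards.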

[3] = Drug metabolism of the compound in PBS buffer assessed as accumulation of DEA/NO at pH 10 after 10 mins by NMR spectroscopy; assay type: physicochemical; settings: pH 10, 10 min
[4] = Drug metabolism of the compound in PBS buffer at pH 10 after 90 mins by NMR spectroscopy; assay type: physicochemical; settings: pH 10, 1.5 h
[5] = Drug metabolism of the compound in PBS buffer assessed as accumulation of DEA/NO at pH 10 by NMR spectroscopy; assay type: physicochemical
[6] = Drug metabolism of the compound in PBS buffer assessed as aspirin formation at pH 10 by NMR spectroscopy; assay type: physicochemical
[7] = Drug metabolism of the compound in PBS buffer assessed as salicylate formation at pH 10 by NMR spectroscopy; assay type: physicochemical
[8] = Drug metabolism in guinea pig serum assessed as aspirin formation at 100 uM after 5 mins by HPLC analysis; assay type: ADME, cell-free, Cavia porcellus; how it was run: as §2
[9] = Drug metabolism of the compound in PBS buffer assessed as aspirin formation; assay type: physicochemical
[10] = Half life of the compound at pH 7.4 in presence of guinea pig serum; assay type: physicochemical
[11] = Half life of the compound at pH 7.4; assay type: physicochemical
HUVEC = assay: Cytotoxicity against human HUVEC cells up to 100 uM after 48 hrs by MTT assay; assay type: cell-based
How it was run: (§3)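 A549 cells in RPMI 1640 with 10% FBS, and HUVECs in endothelial growth medium, both at 37°C in 5% CO2. Seeded at 8,000-10,000 per well, grown overnight, then exposed to 0-200 μM for 48 h. MTT (10 μL of 2 mg/mL) added for 1 h at 37°C, formazan dissolved in DMSO and read at 550 nm. n = 3 for A549, n = 1 for HUVEC, each at least in triplicate.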

A549 [12] = assay: Cytotoxicity against human A549 cells after 48 hrs by MTT assay; assay type: functional, cell-based; settings: A549, 48 h; how it was run: as §3
Rattus norvegicus [13] = assay: Antiinflammatory activity in po dosed Sprague-Dawley rat assessed as inhibition of carrageenan-induced paw edema administered 1 hr prior to carrageenan challenge measured after 3 hrs; assay type: functional; settings: read-out: ID50 (the source's name)
How it was run: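 Rats 160-180 g (n = 3) given compound by gavage at 0.8 mmol/kg, suspended in 1% methyl cellulose in water; controls received vehicle. After 1 h, 100 μL of 1% carrageenan in 0.9% NaCl injected into the right hind paw. Paw volume read by plethysmometer at 0 and 3 h. ID50 taken from dose-response curves as the dose halving the control inflammatory response.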

A549 [14] = assay: Cellular uptake in human A549 cells assessed as HNO/NO release at 10 uM by fluorescence asay; assay type: ADME, cell-based; settings: a549, 10 µM
How it was run: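 A549 cells seeded at 60,000 per well and grown 4 h, then loaded with 10 μM DAF-FM diacetate in PBS for 75 min at 37°C and washed three times. Compound added at 10 μM final (prodrugs from DMSO stock, ionic NONOates from 10 mM NaOH stock). Fluorescence at 535 nm (excitation 485 nm) followed over time at 37°C. n = 2, six replicates per plate.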

Rattus norvegicus [15] = assay: Toxicity in Sprague-Dawley rat assessed as stomach ulcer at 1.38 mmol/kg, po after 6 hrs relative to aspirin; assay type: organism-based; settings: in vivo
How it was run: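 Rats fasted 24 h with water allowed, then dosed orally at 1.38 mmol/kg in 1% methylcellulose vehicle; controls received vehicle. Killed by CO2 at 6 h. Stomachs examined under a magnifying glass and ulcers scored by number and size (1 mm = 1; 1-2 mm = 2; >2 mm = length in mm). Ulcer index = total ulcer length per stomach averaged over animals (n = 4).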

[16] = Prodrug activation in guinea pig serum assessed as HNO release at 100 uM at pH > 6 by electrochemical detection method; design: species or system Cavia porcellus
How it was run: (§4)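 NO electrode equilibrated at room temperature in buffer of the chosen pH containing 50 μM DTPA and 2% guinea pig serum. Compound added at 100 μM (0.1% DMSO) and maximum current recorded; triplicate additions. HNO measured indirectly after adding 1 mM ferricyanide to oxidize it to NO. Mean ± SD, n = 3.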

[17] = Prodrug activation in guinea pig serum assessed as HNO release at 100 uM at pH < 6 by electrochemical detection method; design: species or system Cavia porcellus; how it was run: as §4
[18] = Prodrug conversion in guinea pig serum assessed as conversion of MbO2 to metMb at 50 uM by spectrophotometr; assay type: ADME, Cavia porcellus; how it was run: as §1
[19] = Prodrug conversion in guinea pig serum assessed as conversion of MbO2 to metMb at 100 uM by spectrophotometry; assay type: ADME, Cavia porcellus; settings: 50 or 250 µM, in the assay text read “at 50 or 250 uM” for “at 100 uM”; how it was run: as §1
Serum = assay: Drug metabolism in fetal bovine serum by HPLC analysis; assay type: ADME, cell-free, Bos taurus; settings: cattle
[20] = Drug metabolism of the compound in PBS buffer assessed as acetate formation at pH 10 by NMR spectroscopy; assay type: physicochemical
[21] = Drug metabolism of the compound in PBS buffer assessed as formaldehyde formation at pH 10 by NMR spectroscopy; assay type: physicochemical
[22] = Drug metabolism of the compound in PBS buffer assessed as salicylate formation at pH 7.4; assay type: physicochemical
[23] = Drug metabolism of the compound in PBS buffer assessed as isopropanol formation at pH 10 by NMR spectroscopy; assay type: physicochemical
[24] = Cardioprotective effect in mouse cardiomyocytes assessed as reduction in time required for half relaxation from peak shortening at 500 uM relative to control; assay type: functional, cell-based; design: scale not given: the % may be the effect or the level left; settings: Cardiomyocyte
How it was run: (§5)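 Ventricular myocytes from wild-type mice aged 2-4 months, anesthetized with ip pentobarbital 100 mg/kg, superfused with compound at 500 μM. Sarcomere shortening imaged under 0.5 Hz field stimulation and length tracked by real-time Fourier transform. Relaxation taken as time from peak shortening to 50% relaxation. Ca2+ transients read by confocal microscopy after fluo-4/AM loading (20 μM, 30 min). n = 12 cells.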

[25] = Cardioprotective effect in mouse cardiomyocytes assessed as increase in whole calcium transient at 500 uM by confocal laser scanning microscopy relative to control; assay type: functional, cell-based; settings: Cardiomyocyte; how it was run: as §5
[26] = Cardioprotective effect in mouse cardiomyocytes assessed as myocyte contractility measured as sarcomere shortening at 500 uM relative to control; assay type: functional, cell-based; settings: Cardiomyocyte; how it was run: as §5
[27] = Stability in mouse cardiomyocytes after 20 to 30 mins; assay type: ADME, cell-based; settings: cardiomyocyte
[28] = target: Glyceraldehyde-3-phosphate dehydrogenase (Homo sapiens) (UniProt P04406); assay: Inhibition of GAPDH in human A549 cells at 100 uM after 1 hr by fluorescence assay; assay type: cell-based
How it was run: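 A549 cells seeded at 30,000 per well, grown overnight and treated with 100 μM for 1 h at 37°C. Cells lysed 20 min at 4°C in KAlert buffer. Lysate mixed with KAlert mastermix and GAPDH activity read as fluorescence at 570 nm (excitation 540 nm). Mean ± SD of triplicate; one-way ANOVA against control.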

[29] = target: T1, Prostaglandin G/H synthase 2 (Homo sapiens) (UniProt P35354); assay: Inhibition of COX-2 mediated PGE2 production in human A549 cells at 25 to 50 uM after 24 hrs by EIA; assay type: cell-based
T1 sequence (whole entry): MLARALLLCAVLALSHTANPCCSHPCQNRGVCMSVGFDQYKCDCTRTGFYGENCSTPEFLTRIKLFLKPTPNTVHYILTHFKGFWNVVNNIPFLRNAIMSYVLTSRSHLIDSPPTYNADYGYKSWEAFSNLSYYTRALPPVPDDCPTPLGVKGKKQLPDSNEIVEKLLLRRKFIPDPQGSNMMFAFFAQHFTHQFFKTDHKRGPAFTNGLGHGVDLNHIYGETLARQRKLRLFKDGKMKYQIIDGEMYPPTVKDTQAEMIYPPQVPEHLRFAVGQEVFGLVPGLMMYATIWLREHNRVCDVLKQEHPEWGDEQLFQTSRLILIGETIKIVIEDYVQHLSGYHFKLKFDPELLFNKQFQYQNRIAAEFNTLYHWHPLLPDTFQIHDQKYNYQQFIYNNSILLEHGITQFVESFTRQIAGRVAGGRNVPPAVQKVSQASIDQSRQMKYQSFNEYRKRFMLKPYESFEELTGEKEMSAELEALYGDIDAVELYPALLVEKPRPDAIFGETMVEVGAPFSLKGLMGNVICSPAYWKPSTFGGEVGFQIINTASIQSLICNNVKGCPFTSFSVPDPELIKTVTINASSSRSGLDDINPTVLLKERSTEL
How it was run: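 A549 cells seeded at 50,000 per well and grown 12 h, then treated with 25 or 50 μM (0.1% DMSO) for 24 h at 37°C. PGE2 in the supernatant measured by competitive AChE-tracer EIA: overnight incubation at 4°C, Ellman's reagent development, […]. Run in triplicate.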

[30] = Half life of the compound; assay type: physicochemical
[31] = Drug metabolism in guinea pig serum assessed as NONO-salicylate formation at 100 uM after 40 mins by HPLC analysis; assay type: ADME, cell-free, Cavia porcellus; how it was run: as §2
[32] = Drug metabolism of the compound in guinea pig serum assessed as aspirin formation at 100 uM after 40 mins by HPLC analysis; assay type: ADME, cell-free, Cavia porcellus; how it was run: as §2

Chain of Glyceraldehyde-3-phosphate dehydrogenase (Homo sapiens) (P04406 2-335 limits assumed): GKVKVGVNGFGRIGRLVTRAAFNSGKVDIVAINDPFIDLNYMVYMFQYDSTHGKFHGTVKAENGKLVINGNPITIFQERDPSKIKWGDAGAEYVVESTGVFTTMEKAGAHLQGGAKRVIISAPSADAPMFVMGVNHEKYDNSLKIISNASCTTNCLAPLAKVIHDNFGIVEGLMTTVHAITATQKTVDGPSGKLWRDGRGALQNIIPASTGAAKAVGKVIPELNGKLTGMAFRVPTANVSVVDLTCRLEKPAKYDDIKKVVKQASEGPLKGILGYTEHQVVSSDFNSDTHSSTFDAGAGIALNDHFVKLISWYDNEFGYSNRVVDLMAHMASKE

## CCN(CC)/[N+]([O-])=N/OCOC(=O)c1ccccc1OC(C)=O
[1]
  Drug metabolism: Active
[2]
  Drug metabolism: Active
[3]
  Drug metabolism: Active
[4]
  Drug metabolism: Not Active
[5]
  Drug metabolism: Active
[6]
  Drug metabolism: Active
[7]
  Drug metabolism: Active
[8]
  Drug metabolism: Active
[9]
  Drug metabolism: Active
[10]
  half-life: 13 min
[11]
  half-life: 36 h
HUVEC
  Activity: Non-toxic
A549 [12]
  IC50: 135 µM
Rattus norvegicus [13]
  ED50: 169 mg/kg
A549 [14]
  Drug uptake: Active
Rattus norvegicus [15]
  UI: 0
[16]
  Drug metabolism: Not Active
[17]
  Drug metabolism: Not Active
[18]
  Drug metabolism: Active

## CC(=O)Oc1ccccc1C(=O)OCO/N=[N+](\[O-])NC(C)C
[19]
  Drug metabolism: Active
[1]
  Drug metabolism: Active
Serum
  Drug metabolism: Active
[2]
  Drug metabolism: Active
[7]
  Drug metabolism: Active
[20]
  Drug metabolism: Active
[21]
  Drug metabolism: Active
[22]
  Drug metabolism: Active
[23]
  Drug metabolism: Active
[8]
  Drug metabolism: Active
[10]
  half-life: 18 min
[11]
  half-life: 7.5 h
[24]
  Activity: 17%
[25]
  Activity: 24%
[26]
  Activity: 201%
[27]
  Stability: Stable
HUVEC
  Activity: Non-toxic
[28]
  inhibition: Active
A549 [12]
  IC50: 90 µM
[29]
  inhibition: Active
Rattus norvegicus [13]
  ED50: 121 mg/kg
A549 [14]
  Drug uptake: Active
Rattus norvegicus [15]
  UI: 3.3
[16]
  Drug metabolism: Active
[17]
  Drug metabolism: Not Active

## CC(C)N[N+]([O-])=N[O-].[Na+]
[30]
  half-life: 5.7 min

## CC(=O)Oc1ccccc1C(=O)O [ASPIRIN]
Rattus norvegicus [13]
  ED50: 129 mg/kg

## CCN(CC)/[N+]([O-])=N/[O-].[Na+]
[30]
  half-life: 2.5 min

## CCN(CC)/[N+]([O-])=N/OCOC(=O)c1ccccc1O
[31]
  Drug metabolism: Not Active

## CC(C)N/[N+]([O-])=N/OCOC(=O)c1ccccc1O
[32]
  Drug metabolism: Active
